Activity calls are given as the source filed them. The rule behind the calls is not given here.
Experiments:
Aurora kinase B [1] = molecular target: T1, Aurora kinase B (Homo sapiens, UniProt Q96GD4); experiment: Inhibition of full-length aurora-B (unknown origin) using 5FAMLRRASLG-CONH2 as substrate after 60 mins
Method in brief: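 Full-length Aurora-B/INCENP complex (1 nM) incubated with 1.5 μM 5FAM-LRRASLG-CONH2 peptide and 15 μM ATP in Tris pH 7.4 buffer with NaCl, MgCl2, DTT, Tween 20. Runs 60 min at room temperature, then EDTA stop. Microfluidic mobility-shift readout of percent conversion. Duplicate 8-point curves, 0.25 pM–200 μM final. IC50 by four-parameter logistic fit.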

Aurora kinase A [2] = molecular target: T2, Aurora kinase A (Homo sapiens, UniProt O14965); experiment: Inhibition of N-terminal HIS-tagged aurora-A (unknown origin) using 5FAM-LRRASLG-CONH2 as substrate after 60 mins
T2 sequence (O14965 whole entry): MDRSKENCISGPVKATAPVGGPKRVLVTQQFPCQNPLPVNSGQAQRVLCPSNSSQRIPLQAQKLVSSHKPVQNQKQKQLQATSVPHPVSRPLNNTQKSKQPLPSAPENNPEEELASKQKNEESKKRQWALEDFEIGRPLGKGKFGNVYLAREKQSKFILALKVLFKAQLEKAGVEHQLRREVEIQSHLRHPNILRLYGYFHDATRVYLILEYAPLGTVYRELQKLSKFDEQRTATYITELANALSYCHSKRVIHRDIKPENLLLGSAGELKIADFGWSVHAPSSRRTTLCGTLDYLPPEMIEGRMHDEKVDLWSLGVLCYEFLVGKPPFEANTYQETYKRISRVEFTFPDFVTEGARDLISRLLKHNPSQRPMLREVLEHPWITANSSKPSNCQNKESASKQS
Method in brief: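 Aurora-A (5 nM N-terminal His-tagged) incubated with 1.5 μM 5FAM-LRRASLG-CONH2 peptide and 20 μM ATP in 50 mM Tris pH 7.4, 200 mM NaCl, 5 mM MgCl2, 2 mM DTT, 0.1% Tween 20. Runs 60 min at room temperature; EDTA stop. Microfluidic separation of product from substrate. Duplicate 8-point curves, 0.25 pM–200 μM final, 1–2% DMSO. IC50 from four-parameter logistic fit.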

Aurora kinase B [3] = molecular target: T1, Aurora kinase B; experiment: Inhibition of N-terminal Myc tagged aurora-B-mediated histone H3 phosphorylation at S10 in human HeLa cells after 2 hrs; type: cell-based
Method in brief: (§1)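 Cells transfected with Myc-tagged Aurora-A (wild type or T217E, L215R, R220K mutants) and treated with inhibitor concentrations for 2 h. Lysed in LDS buffer; SDS-type PAGE and western blot. Blots probed for P-T288 (Aurora-A autophosphorylation) and phospho-histone H3 S10 (Aurora-B substrate). Blots quantified; IC50 derived; ratio taken as H3 IC50 over T288 IC50.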

Aurora kinase A [4] = molecular target: T2, Aurora kinase A; experiment: Inhibition of autophosphorylation of N-terminal Myc tagged aurora-A at T288 in human HeLa cells after 2 hrs; type: cell-based; method in brief: as §1
Aurora kinase B [5] = molecular target: T1, Aurora kinase B; conditions: HCT-116, 25 to 50 uM
[6] = molecular target: T3, Aurora kinase A (Homo sapiens) (UniProt O14965); conditions: HCT-116, 1.5 uM
T3 sequence (whole entry): T2 sequence (O14965 whole entry)

HeLa = experiment: Selectivity ratio of IC50 for aurora-B-mediated histone H3 phosphorylation at S10 in human HeLa cells to IC50 for autophosphorylation of N-terminal Myc tagged aurora-A at T288 in human HeLa cells; type: cell-based; method in brief: as §1
[7] = molecular target: Vascular endothelial growth factor receptor 1 (Homo sapiens) (UniProt P17948); experiment: Inhibition of VEGFR1 (unknown origin) at 1 uM
Method in brief: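 110-kinase panel profiling, compounds tested at 1 μM, read as percent inhibition.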

Aurora kinase A [8] = molecular target: T2, Aurora kinase A; experiment: Inhibition of autophosphorylation of N-terminal Myc tagged aurora-A at T288 in human HCT116 cells after 2 hrs; type: cell-based, HCT-116; method in brief: as §1
Aurora kinase B [9] = molecular target: T1, Aurora kinase B; experiment: Inhibition of N-terminal Myc tagged aurora-B-mediated histone H3 phosphorylation at S10 in human HCT116 cells after 2 hrs; type: cell-based, HCT-116
Method in brief: (§2)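 Cells transfected with N-terminal Myc-tagged Aurora-A (wild type or T217E, L215R or R220K mutant, made by Quikchange mutagenesis), then exposed to a range of inhibitor concentrations for 2 h. Lysed in LDS sample buffer, sonicated, boiled, run on LDS-PAGE and blotted to nitrocellulose. Probed with anti-P-T288 (Aurora-A autophosphorylation) and anti-P-histone H3 S10 (Aurora-B substrate) antibodies. Blots quantified and IC50 fitted.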

Homo sapiens = species on record: Homo sapiens; experiment: Selectivity ratio of IC50 for aurora-B (unknown origin)-mediated histone H3 phosphorylation at S10 to IC50 for autophosphorylation of N-terminal Myc tagged aurora-A at T288 (unknown origin); method in brief: as §1
Aurora kinase A [10] = molecular target: T2, Aurora kinase A; experiment: Inhibition of autophosphorylation of N-terminal Myc tagged aurora-A at T288 (unknown origin) after 2 hrs; method in brief: as §1
Aurora kinase B [11] = molecular target: T1, Aurora kinase B; experiment: Inhibition of N-terminal Myc tagged aurora-B (unknown origin)-mediated histone H3 phosphorylation at S10 after 2 hrs; method in brief: as §1
[12] = Metabolic stability in CD1 mouse liver microsomes at 10 uM after 30 mins; type: ADME, Microsome; conditions: read-out: Stability
Method in brief: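 Compound at 10 μM incubated with male CD1 mouse liver microsomes (1 mg/mL protein) plus NADPH 1 mM, UDPGA 2.5 mM and MgCl2 3 mM in 10 mM PBS at 37 °C, for 0 and 30 min. Controls omit cofactors. Percent remaining measured by LC/MS.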

Aurora kinase A [13] = molecular target: Aurora kinase A (Homo sapiens, UniProt O14965, L215R); experiment: Inhibition of autophosphorylation of aurora-A L215R mutant at T288 in human HCT116 cells after 2 hrs; type: cell-based, HCT-116; method in brief: as §2
[14] = Metabolic stability in human liver microsomes at 10 uM after 30 mins; type: ADME; conditions: read-out: Stability
Method in brief: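 Mixed-gender pooled human liver microsomes (1 mg/mL) incubated with compound at 10 μM plus NADPH 1 mM, UDPGA 2.5 mM and MgCl2 3 mM in 10 mM PBS at 37 °C, for 0 and 30 min. Cofactor-free controls included. Percent remaining measured by LC/MS.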

Mus musculus = experiment: Oral bioavailability in Balb/C mouse at 5 mg/kg; type: ADME, organism-based; conditions: in vivo
Method in brief: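 Female Balb/C mice given 5 mg/kg po or iv in 10% DMSO/5% Tween 20 in saline. Terminal cardiac-puncture plasma taken at 5, 15, 30 min and 1, 2, 4, 6, 24 h. Methanol precipitation with olomoucine internal standard. Analysis by LC/MS (ESI+ MRM).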

Aurora kinase A [15] = molecular target: Aurora kinase A (Homo sapiens, UniProt O14965, T217E); experiment: Inhibition of autophosphorylation of aurora-A T217E mutant at T288 in human HCT116 cells after 2 hrs; type: cell-based, HCT-116; method in brief: as §2
Aurora kinase A [16] = molecular target: T2, Aurora kinase A; experiment: Inhibition of autophosphorylation of N-terminal Myc tagged wild type aurora-A at T288 in human HCT116 cells after 2 hrs; type: cell-based, HCT-116; method in brief: as §2
Aurora kinase A [17] = molecular target: Aurora kinase A (Homo sapiens, UniProt O14965, R220K); experiment: Inhibition of autophosphorylation of aurora-A R220K mutant at T288 in human HCT116 cells after 2 hrs; type: cell-based, HCT-116; method in brief: as §2
Chain of Aurora kinase A (Homo sapiens, UniProt O14965, R220K) (O14965 whole entry I57V/R220K): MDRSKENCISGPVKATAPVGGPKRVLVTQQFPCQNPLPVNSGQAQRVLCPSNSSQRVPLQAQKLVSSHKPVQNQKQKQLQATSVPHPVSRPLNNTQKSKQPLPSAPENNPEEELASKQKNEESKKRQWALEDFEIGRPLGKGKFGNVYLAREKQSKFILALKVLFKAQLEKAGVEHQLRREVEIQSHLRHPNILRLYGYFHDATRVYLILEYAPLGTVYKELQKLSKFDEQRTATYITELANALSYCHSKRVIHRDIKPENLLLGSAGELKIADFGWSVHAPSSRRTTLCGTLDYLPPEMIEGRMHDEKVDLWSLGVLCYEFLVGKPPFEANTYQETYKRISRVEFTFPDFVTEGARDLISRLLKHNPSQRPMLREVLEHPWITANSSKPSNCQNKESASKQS

T1 sequence (Q96GD4 whole entry): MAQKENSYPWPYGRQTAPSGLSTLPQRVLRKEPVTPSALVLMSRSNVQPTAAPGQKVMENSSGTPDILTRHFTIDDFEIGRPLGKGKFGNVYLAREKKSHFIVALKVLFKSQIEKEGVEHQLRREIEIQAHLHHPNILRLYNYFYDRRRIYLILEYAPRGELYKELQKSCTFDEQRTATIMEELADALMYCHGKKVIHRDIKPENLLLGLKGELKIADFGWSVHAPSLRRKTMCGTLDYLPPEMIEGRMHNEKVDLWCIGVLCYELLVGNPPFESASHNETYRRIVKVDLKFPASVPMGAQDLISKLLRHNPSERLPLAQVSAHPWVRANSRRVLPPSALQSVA
Chain of Aurora kinase A (Homo sapiens, UniProt O14965, T217E) (O14965 whole entry I57V/T217E): as the sequence (O14965 whole entry I57V/R220K) above, with T217E, K220R counted along it
Chain of Vascular endothelial growth factor receptor 1 (Homo sapiens) (P17948 whole entry): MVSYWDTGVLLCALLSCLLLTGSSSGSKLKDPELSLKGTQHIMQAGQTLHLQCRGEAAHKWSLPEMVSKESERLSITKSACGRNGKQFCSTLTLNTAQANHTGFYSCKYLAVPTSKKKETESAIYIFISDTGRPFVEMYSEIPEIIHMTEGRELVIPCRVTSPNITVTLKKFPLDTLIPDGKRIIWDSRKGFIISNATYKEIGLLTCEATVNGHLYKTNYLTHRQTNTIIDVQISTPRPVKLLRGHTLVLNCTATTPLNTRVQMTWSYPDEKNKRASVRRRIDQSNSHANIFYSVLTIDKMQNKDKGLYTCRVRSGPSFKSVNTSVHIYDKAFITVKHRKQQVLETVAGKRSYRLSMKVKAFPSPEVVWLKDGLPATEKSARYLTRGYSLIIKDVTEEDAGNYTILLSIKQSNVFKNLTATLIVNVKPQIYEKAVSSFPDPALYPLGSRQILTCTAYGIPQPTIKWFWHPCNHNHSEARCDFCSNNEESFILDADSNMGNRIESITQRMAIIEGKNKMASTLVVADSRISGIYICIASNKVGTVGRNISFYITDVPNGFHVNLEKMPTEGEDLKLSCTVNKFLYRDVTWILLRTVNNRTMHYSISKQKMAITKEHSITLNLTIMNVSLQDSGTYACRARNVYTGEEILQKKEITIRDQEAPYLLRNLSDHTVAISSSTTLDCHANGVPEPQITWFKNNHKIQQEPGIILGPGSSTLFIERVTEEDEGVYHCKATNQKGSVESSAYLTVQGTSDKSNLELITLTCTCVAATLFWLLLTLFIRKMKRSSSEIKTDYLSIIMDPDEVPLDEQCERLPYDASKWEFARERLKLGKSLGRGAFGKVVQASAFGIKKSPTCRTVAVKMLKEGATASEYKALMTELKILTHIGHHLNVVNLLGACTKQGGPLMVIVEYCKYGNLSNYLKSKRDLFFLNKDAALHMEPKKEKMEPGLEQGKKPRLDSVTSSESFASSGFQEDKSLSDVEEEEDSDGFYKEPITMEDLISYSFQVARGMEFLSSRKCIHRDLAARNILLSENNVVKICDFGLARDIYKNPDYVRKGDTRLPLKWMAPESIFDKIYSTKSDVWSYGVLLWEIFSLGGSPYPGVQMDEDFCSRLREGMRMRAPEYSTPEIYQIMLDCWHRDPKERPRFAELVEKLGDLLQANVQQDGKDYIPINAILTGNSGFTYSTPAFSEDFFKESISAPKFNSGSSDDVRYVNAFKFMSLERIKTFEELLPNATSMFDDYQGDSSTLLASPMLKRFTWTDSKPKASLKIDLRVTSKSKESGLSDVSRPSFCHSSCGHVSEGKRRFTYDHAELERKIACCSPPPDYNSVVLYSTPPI
Chain of Aurora kinase A (Homo sapiens, UniProt O14965, L215R) (O14965 whole entry I57V/L215R): as the sequence (O14965 whole entry I57V/R220K) above, with L215R, K220R counted along it

SMILES | IC50 (Aurora kinase B [1]) [µM] | IC50 (Aurora kinase A [2]) [µM] | other results
Cc1nn(C)cc1-c1nc2ncc(Cl)c(Oc3ccc(C(=O)N4CCCC4)cc3)c2[nH]1 | 1.82 | 0.045 | 
CC(=O)NC[C@@H]1CCN(c2c(Cl)cnc3nc(-c4cn(C)nc4C)[nH]c23)C1 | 0.007 | 0.009 | 
Cc1nn(C)cc1-c1nc2c(N3CCC[C@H](CN(C)S(C)(=O)=O)C3)c(Cl)cnc2[nH]1 | 0.009 | 0.005 | 
Cc1nn(C)cc1-c1nc2c(Oc3ccc(C(=O)NC4CCC4)cc3)c(Cl)cnc2[nH]1 |  |  | inhibition (Aurora kinase B [5]): Active; inhibition [6]: Active; Ratio IC50 (HeLa): 346; inhibition [7]: > 80%
Cc1nn(C)cc1-c1nc2c(Oc3ccc(C(=O)Nc4ccncc4)cc3)c(Cl)cnc2[nH]1 |  |  | Ratio IC50 (HeLa): 34
Cc1nn(C)cc1-c1nc2c(Oc3ccc(C(=O)Nc4ccccc4)cc3)ccnc2[nH]1 |  | 0.618 | 
Cc1nn(C)cc1-c1nc2c(Nc3ccc(C(=O)Nc4ccccc4)cc3)c(Cl)cnc2[nH]1 | 4.12 | 0.075 | Ratio IC50 (Homo sapiens): 58; IC50 (Aurora kinase A [10]): 0.32 µM; IC50 (Aurora kinase B [11]): 18.6 µM
Cc1nn(C)cc1-c1nc2c(N3CCC[C@H](CNS(C)(=O)=O)C3)c(Cl)cnc2[nH]1 | 0.008 | 0.005 | 
COc1ccc(-c2[nH]c3ncc(Cl)cc3c2-c2cccc(CNC(C)=O)c2)cc1 | 1.09 | 0.743 | 

Second part, led by results:

IC50 (Aurora kinase B [1]) [µM] | IC50 (Aurora kinase A [2]) [µM] | SMILES | other results
0.097 | 0.118 | CC(=O)NCc1cccc(-c2c(-c3cnn(C)c3)[nH]c3ncc(Cl)cc23)c1 | 
0.169 | 0.255 | Cc1nn(C)cc1-c1nc2c(N(C)Cc3ccccc3)c(Cl)cnc2[nH]1 | 
0.017 | 0.007 | Cc1nn(C)cc1-c1nc2ncc(Cl)c(N3CCC[C@@H](CNS(C)(=O)=O)C3)c2[nH]1 | 
3.45 | 0.19 | Cc1nn(C)cc1-c1nc2ncc(Cl)c(Oc3ccc(C(=O)Nc4ccncc4)cc3)c2[nH]1 | IC50 (Aurora kinase B [3]): 19.7 µM; IC50 (Aurora kinase A [4]): 0.58 µM
0.441 | 0.211 | Cn1cc(-c2[nH]c3ncc(Cl)cc3c2-c2cccc(CNS(C)(=O)=O)c2)cn1 | 
7.1 | 1.94 | COc1ccc(-c2[nH]c3ncc(Cl)cc3c2-c2cccc(CNS(C)(=O)=O)c2)cc1 | 
1.68 | 0.058 | Cc1nn(C)cc1-c1nc2c(Oc3ccc(C(=O)Nc4cccnc4)cc3)c(Cl)cnc2[nH]1 | IC50 (Aurora kinase B [3]): 19.7 µM; IC50 (Aurora kinase A [4]): 0.28 µM; Ratio IC50 (HeLa): 70
0.693 | 0.071 | Cc1cc(NC(=O)c2ccc(Oc3c(Cl)cnc4nc(-c5cn(C)nc5C)[nH]c34)cc2)on1 | IC50 (Aurora kinase A [8]): 0.095 µM; IC50 (Aurora kinase B [9]): 4.93 µM
3.05 | 0.015 | Cc1nn(C)cc1-c1nc2ncc(Cl)c(Oc3ccc(C(=O)NC4CCC4)cc3)c2[nH]1 | remaining at 0.5 h, 10 µM [12]: 28%; IC50 (Aurora kinase A [13]): 0.043 µM; remaining at 0.5 h, 10 µM [14]: 22%; F (Mus musculus): 14%; IC50 (Aurora kinase B [3]): 24.2 µM; IC50 (Aurora kinase A [4]): 0.07 µM; IC50 (Aurora kinase A [15]): 2.29 µM; IC50 (Aurora kinase A [16]): 0.036 µM; IC50 (Aurora kinase A [17]): 0.042 µM
0.08 | 0.27 | CC(=O)N[C@H]1CCN(c2c(Cl)cnc3[nH]c(-c4cn(C)nc4C)nc23)C1 | 
0.002 | 0.004 | CC(=O)N[C@@H]1CCN(c2c(Cl)cnc3[nH]c(-c4cn(C)nc4C)nc23)C1 | 
3.91 | 0.204 | Cc1nn(C)cc1-c1nc2c(Oc3ccc(C(=O)NCc4ccccc4)cc3)c(Cl)cnc2[nH]1 | 
 | 25.8 | O=C(Nc1ccccc1)c1ccc(Oc2c(Cl)cnc3nc[nH]c23)cc1 | 

Reference: ChEMBL document CHEMBL3085696, “Aurora isoform selectivity: design and synthesis of imidazo[4,5-b]pyridine derivatives as highly selective inhibitors of Aurora-A kinase in cells” (J Med Chem, 2013)
